The test concerns Mycobacterium tuberculosis. In words: Antituberculosis activity against Mycobacterium tuberculosis H37Rv ATCC 27294 after 7 to 10 days by microplate alamar blue assay. The test is classed as functional. The method in brief:
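Microdilution in 96-well format. Test materials were incubated with virulent M. tuberculosis H37Rv for 7–10 days at 0.1 to 128 μg/mL. Growth was read fluorometrically with Alamar Blue. MIC90 and percent inhibition were calculated against a 1:10 dilution of the inoculum. Rifampin served as the positive control and DMSO as the negative control.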

Data on 13 compounds can be found in ChEMBL document CHEMBL1157103, “Structure and anti-TB activity of trachylobanes from the liverwort Jungermannia exsertifolia ssp. cordifolia” (2010).

≈ marks a conversion by molar mass, not a printed value.

For `CC(=O)O[C@@H]1CC[C@@]2(C)[C@@H]3C[C@@H]4[C@H]5C[C@@]3(CC[C@@H]2[C@@]1(C)C=O)C[C@@]45C`, the MIC90 (commonly the lowest concentration that inhibits either 90% of growth or 90% of the strains tested, depending on the study) is over 371 µM.

On to `CC(=O)OC[C@]1(C)[C@H]2CC[C@@]34C[C@@H]5[C@@H](C[C@H]3[C@]2(C)CC[C@H]1O)[C@]5(C)C4`, for which the MIC90 is over 370 µM.

Turning to `CC1(C)[C@H](O)CC[C@]2(C)[C@@H]1CC[C@@]13C[C@@H]4[C@@H](C[C@H]12)[C@]4(C(=O)O)C3`, the MIC90 was over 402 µM.

For the compound `CC(=O)OC[C@@]1(C(=O)O)[C@H](OC(C)=O)CC[C@@]2(C)[C@@H]3C[C@@H]4[C@H]5C[C@@]3(CC[C@@H]21)C[C@@]45C`, the MIC90 was over 306 µM.

Compound `CC(=O)O[C@@H]1CC[C@]2(C)[C@H](CC[C@@]34C[C@@H]5[C@@H](C[C@H]32)[C@]5(C)C4)[C@@]1(C)CO` returned an MIC90 of over 370 µM.

On to `CC(=O)O[C@@H]1CC[C@]2(C)[C@H](CC[C@@]34C[C@@H]5[C@@H](C[C@H]32)[C@]5(C)C4)C1(C)C`, for which the MIC90 amounted to 337 µM (≈ 111 µg/mL).

As for `CC1(C)CCC[C@]2(C)[C@@H]1CC[C@@]13C[C@@H]4[C@@H](C[C@H]12)[C@]4(C=O)C3`, the MIC90 stood at 85 µM (≈ 24.3 µg/mL). This MIC90 lies about 4-fold lower than the previous one.

`CC1(C)CCC[C@]2(C)[C@@H]1CC[C@@]13C[C@@H]4[C@@H](C[C@H]12)[C@]4(CO)C3`: the MIC90 stood at 446 µM (≈ 129 µg/mL).

Compound `CC(=O)O[C@@H]1CC[C@@]2(C)[C@@H]3C[C@@H]4[C@H]5C[C@@]3(CC[C@@H]2[C@]1(C)C=O)C[C@@]45C` showed an MIC90 of over 371 µM.

The compound `CC(=O)O[C@@H]1CC[C@]2(C)[C@H](CC[C@@]34C[C@@H]5[C@@H](C[C@H]32)[C@]5(C)C4)[C@]1(C)CO` registered an MIC90 of 171 µM (≈ 59.3 µg/mL).

The compound `CC1(C)[C@H](O)CC[C@]2(C)[C@@H]1CC[C@@]13C[C@@H]4[C@@H](C[C@H]12)[C@]4(C)C3` gave an MIC90 of 212 µM (≈ 61.2 µg/mL). The MIC90 values of the last two compounds are within 1.5-fold of each other.

As to `CC1(C)C(=O)CC[C@@]2(C)[C@@H]3C[C@@H]4[C@@H]5C[C@@]3(CC[C@@H]12)C[C@@]45C`, the MIC90 was determined as 173 µM (≈ 49.6 µg/mL).

As to `CO[C@H]1/C=C/O[C@@]2(C)Oc3c(C)c(O)c4c(O)c(c(/C=N/N5CCN(C)CC5)c(O)c4c3C2=O)NC(=O)/C(C)=C\C=C\[C@H](C)[C@H](O)[C@@H](C)[C@@H](O)[C@@H](C)[C@H](OC(C)=O)[C@@H]1C` [RIFAMPIN], the MIC90 is under 0.15 µM.
